# Test results: ChEMBL document CHEMBL1154121, “alpha-Substituted norstatines as the transition-state mimic in inhibitors of multiple digestive vacuole malaria aspartic proteases” (Bioorg Med Chem, 2009)
# The source made the active and inactive calls. The calls are words filed in the database; no cut-off is given here.
# Experiments:
# Cathepsin D [1] = target: T1, Cathepsin D (Homo sapiens, UniProt P07339); test: Inhibition of human liver cathepsin D
# Outline: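 Human liver cathepsin D activated 20 min at 37 °C in 100 mM sodium acetate pH 4.5, 10% glycerol, 0.01% Tween 20. Inhibitor serially diluted in DMSO (1% final) added before 3 µM DABCYL-Glu-Arg-Nle-Phe-Leu-Ser-Phe-Pro-EDANS; fluorescence increase read over 10 min. IC50 from Langmuir isotherm assuming competitive inhibition, converted to Ki via IC50/(1+[S]/Km); top concentration limited to 10.0 µM by inhibitor fluorescence.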
# [2] = Inhibition of Plasmodium falciparum plasmepsin-4 expressed in Escherichia coli BL21 (DE3) by spectrophotometric assay with chromogenic substrate
# Plasmepsin II = Plasmepsin II (Plasmodium falciparum, UniProt P46925); test: Inhibition of Plasmodium falciparum plasmepsin-2 expressed in Escherichia coli BL21 (DE3) by spectrophotometric assay with chromogenic substrate
# Sequence of Plasmepsin II (P46925 whole entry): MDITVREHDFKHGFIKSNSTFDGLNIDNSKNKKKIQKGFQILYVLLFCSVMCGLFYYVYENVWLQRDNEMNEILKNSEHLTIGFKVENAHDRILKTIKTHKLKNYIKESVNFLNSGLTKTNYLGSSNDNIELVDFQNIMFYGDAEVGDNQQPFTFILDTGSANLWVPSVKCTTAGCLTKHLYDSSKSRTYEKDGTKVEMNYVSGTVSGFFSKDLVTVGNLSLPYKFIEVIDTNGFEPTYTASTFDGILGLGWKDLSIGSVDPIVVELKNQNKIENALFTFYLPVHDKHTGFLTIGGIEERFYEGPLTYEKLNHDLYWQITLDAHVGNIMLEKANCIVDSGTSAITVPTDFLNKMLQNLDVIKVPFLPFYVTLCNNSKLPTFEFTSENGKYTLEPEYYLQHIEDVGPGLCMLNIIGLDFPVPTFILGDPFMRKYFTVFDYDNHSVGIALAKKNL
# [3] = Inhibition of Plasmodium ovale plasmepsin-4 expressed in Escherichia coli BL21 (DE3) by spectrophotometric assay with chromogenic substrate
# [4] = Inhibition of Plasmodium malariae plasmepsin-4 expressed in Escherichia coli BL21 (DE3) by spectrophotometric assay with chromogenic substrate
# Aspartic protease PM4 = Aspartic protease PM4 (Plasmodium vivax, UniProt O60989); test: Inhibition of Plasmodium vivax plasmepsin-4 expressed in Escherichia coli BL21 (DE3) by spectrophotometric assay with chromogenic substrate
# Sequence of Aspartic protease PM4 (O60989 whole entry): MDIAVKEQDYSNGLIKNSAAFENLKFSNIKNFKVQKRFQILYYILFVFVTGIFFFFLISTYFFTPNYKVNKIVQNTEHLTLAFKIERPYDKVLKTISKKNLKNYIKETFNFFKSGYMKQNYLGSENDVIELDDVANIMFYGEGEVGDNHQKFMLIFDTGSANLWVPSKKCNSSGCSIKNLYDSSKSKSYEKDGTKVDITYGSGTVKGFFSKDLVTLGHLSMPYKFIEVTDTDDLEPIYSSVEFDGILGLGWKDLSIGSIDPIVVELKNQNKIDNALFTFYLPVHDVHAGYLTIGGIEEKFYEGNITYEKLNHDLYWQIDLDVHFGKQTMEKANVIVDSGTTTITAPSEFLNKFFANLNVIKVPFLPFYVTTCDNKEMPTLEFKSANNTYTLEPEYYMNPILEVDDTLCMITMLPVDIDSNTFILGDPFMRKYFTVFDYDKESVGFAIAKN
# Cathepsin D [5] = target: T1, Cathepsin D; test: Ratio of compound Ki to KNI-10006 Ki for human liver cathepsin D
# [6] = target: Beta-secretase 1 (Homo sapiens) (UniProt P56817); test: Inhibition of human BACE1 at < 10 uM
# Sequence of Beta-secretase 1 (Homo sapiens) (P56817 whole entry): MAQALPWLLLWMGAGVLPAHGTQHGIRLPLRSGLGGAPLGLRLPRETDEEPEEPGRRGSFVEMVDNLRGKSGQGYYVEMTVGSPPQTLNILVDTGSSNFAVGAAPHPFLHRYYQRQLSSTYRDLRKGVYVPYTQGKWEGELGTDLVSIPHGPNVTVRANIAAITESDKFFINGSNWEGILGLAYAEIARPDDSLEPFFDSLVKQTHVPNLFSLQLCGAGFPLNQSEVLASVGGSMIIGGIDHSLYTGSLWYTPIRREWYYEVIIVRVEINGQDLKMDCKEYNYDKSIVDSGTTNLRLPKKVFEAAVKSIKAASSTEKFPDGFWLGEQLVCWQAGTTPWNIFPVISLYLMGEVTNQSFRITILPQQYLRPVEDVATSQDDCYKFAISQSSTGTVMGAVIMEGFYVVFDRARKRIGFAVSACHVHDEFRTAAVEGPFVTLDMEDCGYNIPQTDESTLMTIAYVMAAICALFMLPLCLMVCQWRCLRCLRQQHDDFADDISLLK
# [7] = Selectivity ratio of Ki for human liver cathepsin D to Ki for Plasmodium falciparum plasmepsin-2 expressed in Escherichia coli BL21 (DE3)
# [8] = Inhibition of Plasmodium falciparum plasmepsin-4
# Outline: (§1)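 Self-activated in 0.1 M sodium acetate pH 4.5, 37 °C, 5 min. Chromogenic substrate hydrolysis followed spectrophotometrically; Michaelis-Menten curves at ≥5 substrate levels with no inhibitor and two inhibitor concentrations, fitted together for Ki.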
# Plasmepsin I = Plasmepsin I (Plasmodium falciparum, UniProt P39898); test: Inhibition of Plasmodium falciparum plasmepsin-1
# Sequence of Plasmepsin I (P39898 whole entry): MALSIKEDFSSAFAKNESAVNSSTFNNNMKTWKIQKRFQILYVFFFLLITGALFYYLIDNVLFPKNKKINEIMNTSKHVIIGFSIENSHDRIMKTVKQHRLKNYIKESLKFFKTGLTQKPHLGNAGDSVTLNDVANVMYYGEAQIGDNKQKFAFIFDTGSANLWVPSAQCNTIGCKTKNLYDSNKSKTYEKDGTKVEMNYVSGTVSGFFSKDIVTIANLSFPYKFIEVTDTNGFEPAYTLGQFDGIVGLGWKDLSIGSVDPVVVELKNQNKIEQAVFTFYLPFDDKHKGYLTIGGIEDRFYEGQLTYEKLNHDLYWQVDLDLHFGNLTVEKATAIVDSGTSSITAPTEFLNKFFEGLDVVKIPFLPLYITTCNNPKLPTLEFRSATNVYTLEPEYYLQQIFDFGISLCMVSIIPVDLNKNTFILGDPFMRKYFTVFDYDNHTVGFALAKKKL
# Plasmodium falciparum = test: Antiplasmodial activity against Plasmodium falciparum infected in erythrocyte culture; format: functional, organism-based
# Plasmepsin III = Plasmepsin III (Plasmodium falciparum, UniProt Q9Y006); test: Inhibition of Plasmodium falciparum histo-aspartyl protease
# Sequence of Plasmepsin III (Q9Y006 whole entry): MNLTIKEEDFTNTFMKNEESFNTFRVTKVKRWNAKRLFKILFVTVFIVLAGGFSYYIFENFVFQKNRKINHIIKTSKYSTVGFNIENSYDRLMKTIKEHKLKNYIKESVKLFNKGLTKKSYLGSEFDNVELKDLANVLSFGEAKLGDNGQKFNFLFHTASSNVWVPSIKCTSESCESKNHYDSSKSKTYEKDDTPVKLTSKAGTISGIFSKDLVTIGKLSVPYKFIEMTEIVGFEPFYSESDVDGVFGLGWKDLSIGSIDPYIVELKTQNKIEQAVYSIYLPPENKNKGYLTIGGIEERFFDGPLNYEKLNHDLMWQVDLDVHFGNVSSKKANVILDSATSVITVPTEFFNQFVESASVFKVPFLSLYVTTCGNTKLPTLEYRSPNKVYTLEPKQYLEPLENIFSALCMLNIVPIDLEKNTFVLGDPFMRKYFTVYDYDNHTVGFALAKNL
# Protease = Protease (Human immunodeficiency virus 1, UniProt Q9YQ12); test: Inhibition of HIV1 protease
# Sequence of Protease (Q9YQ12 whole entry): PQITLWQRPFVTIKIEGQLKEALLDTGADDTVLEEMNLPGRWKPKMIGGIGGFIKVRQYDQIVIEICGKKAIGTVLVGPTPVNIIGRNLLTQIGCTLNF
# Outline: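 Recombinant HIV-1 protease expressed in E. coli; Ki from fluorometric assay, two independent measurements; a reference inhibitor included to check variability, standard deviation ±50% of mean.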
# [9] = Inhibition of Plasmodium malariae plasmepsin-4; outline: as §1
# [10] = tested on: Human immunodeficiency virus 1; test: Antiviral activity against HIV1 3B infected in human MT4 cells; format: functional, organism-based; settings: Human immunodeficiency virus 1, 3B
# [11] = tested on: Human immunodeficiency virus 1; test: Antiviral activity against HIV1 replication in infected cells; format: functional, organism-based
# T1 sequence (P07339 65-162 limits assumed): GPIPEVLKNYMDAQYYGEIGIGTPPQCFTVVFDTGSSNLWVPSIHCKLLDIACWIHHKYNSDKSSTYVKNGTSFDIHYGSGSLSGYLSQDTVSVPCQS
# T1 sequence (P07339 169-412 limits assumed): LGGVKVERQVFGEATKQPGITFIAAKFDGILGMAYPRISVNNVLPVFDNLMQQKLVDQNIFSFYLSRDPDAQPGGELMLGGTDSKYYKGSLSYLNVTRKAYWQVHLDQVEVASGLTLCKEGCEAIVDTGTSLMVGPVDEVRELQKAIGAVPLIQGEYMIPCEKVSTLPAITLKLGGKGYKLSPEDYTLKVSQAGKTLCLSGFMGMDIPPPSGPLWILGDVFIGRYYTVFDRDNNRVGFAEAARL
SMILES,Ki (Cathepsin D [1]) [nM],Ki (Plasmepsin II) [nM],Ki (Aspartic protease PM4) [nM],Ratio Ki (Cathepsin D [5]),Activity [6],Ki [2] [nM],Ki [3] [nM],Ki [4] [nM],other results
Cc1cccc(C)c1OCC(=O)NCC(O)(CCc1ccccc1)C(=O)N1CCC[C@H]1C(=O)N[C@H]1c2ccccc2C[C@H]1O (stereo in doubt; (B)-19) [listing 1 of 2 here],–,> 20000,1300,–,–,26900,10300,13000,–
Cc1cccc(C)c1OCC(=O)NC[C@](O)(Cc1ccccc1)C(=O)N1CSC(C)(C)[C@@H]1C(=O)N[C@H]1c2ccccc2C[C@H]1O,> 10000,1700,120,5000,inactive,1700,610,420,Ki (Protease): 670 nM
Cc1cccc(C)c1OCC(=O)NCC(O)(CCc1ccccc1)C(=O)N1CCC[C@H]1C(=O)N[C@H]1c2ccccc2C[C@H]1O (stereo in doubt; (B)-19) [listing 2 of 2 here],–,–,–,5000,–,–,–,–,–
Cc1ccccc1CNC(=O)[C@H]1N(C(=O)[C@@H](O)[C@H](Cc2ccccc2)NC(=O)c2cccc(O)c2C)CSC1(C)C,–,–,–,–,–,–,–,–,Ki [9]: 110 nM
Cc1cccc(C)c1OCC(=O)NC[C@](O)(CCc1ccccc1)C(=O)N1CSC(C)(C)[C@H]1C(=O)N[C@H]1c2ccccc2C[C@H]1O,> 10000,7400,2200,5000,–,5500,6500,> 20000,–
Cc1cccc(C)c1OCC(=O)NCC(O)(CCc1ccccc1)C(=O)N[C@@H](Cc1ccccc1)C(=O)N[C@H]1c2ccccc2C[C@H]1O (stereo in doubt; (B)-20) [listing 1 of 2 here],> 10000,–,–,–,–,–,–,–,Ki (Protease): 1000 nM
COC(=O)N[C@H](C(=O)NN(Cc1ccccc1)C[C@@](O)(Cc1ccccc1)C(=O)N[C@H]1c2ccccc2C[C@H]1O)C(C)(C)C,–,–,–,–,–,–,–,–,EC50 [11]: 1900 nM; Ki [8]: 12000 nM; Ki (Protease): 6 nM
Cc1cccc(C)c1OCC(=O)NCC(O)(CCc1ccccc1)C(=O)N[C@@H](Cc1ccccc1)C(=O)N[C@H]1c2ccccc2C[C@H]1O (stereo in doubt; (A)-20) [listing 1 of 2 here],> 10000,–,–,–,–,> 20000,–,–,–
COC(=O)N[C@H](C(=O)NN(Cc1ccccc1)C[C@](O)(Cc1ccccc1)C(=O)N[C@H]1c2ccccc2C[C@H]1O)C(C)(C)C,–,–,–,–,–,–,–,–,EC50 [11]: > 10000 nM; Ki [8]: 48000 nM; Ki (Protease): 2200 nM
Cc1cccc(C)c1OCC(=O)NCC(O)(CCc1ccccc1)C(=O)N[C@@H](Cc1ccccc1)C(=O)N[C@H]1c2ccccc2C[C@H]1O (stereo in doubt; (A)-20) [listing 2 of 2 here],–,–,–,5000,inactive,–,–,–,–
Cc1cccc(C)c1OCC(=O)NCC(O)(CCc1ccccc1)C(=O)N[C@@H](Cc1ccccc1)C(=O)N[C@H]1c2ccccc2C[C@H]1O (stereo in doubt; (B)-20) [listing 2 of 2 here],–,–,–,5000,inactive,–,–,–,–

# Now from value to compound, other results behind:
Ki (Cathepsin D [1]) [nM],Ki (Plasmepsin II) [nM],Ki (Aspartic protease PM4) [nM],Ratio Ki (Cathepsin D [5]),Activity [6],SMILES,Ki [2] [nM],Ki [3] [nM],Ki [4] [nM],other results
> 10000,> 20000,160,5000,inactive,Cc1cccc(C)c1OCC(=O)NC[C@@](O)(Cc1ccccc1)C(=O)N1CSC(C)(C)[C@H]1C(=O)N[C@H]1c2ccccc2C[C@H]1O,700,110,260,–
> 10000,440,390,5000,–,Cc1cccc(C)c1OCC(=O)NC[C@@](O)(CCc1ccccc1)C(=O)N1CSC(C)(C)[C@@H]1C(=O)N[C@H]1c2ccccc2C[C@H]1O,6300,1000,1100,Ratio Ki [7]: > 20000
2,–,–,–,–,Cc1cccc(C)c1OCC(=O)N[C@@H](Cc1ccccc1)[C@H](O)C(=O)N1CSC(C)(C)[C@H]1C(=O)N[C@H]1c2ccccc2C[C@H]1O,–,–,–,IC50 [8]: 15 nM; IC50 (Plasmepsin I): 280 nM; Ratio Ki [7]: 4; IC50 (Plasmodium falciparum): 6800 nM; IC50 (Plasmepsin III): 690 nM
> 10000,> 20000,2200,–,–,Cc1cccc(C)c1OCC(=O)NCC(O)(CCc1ccccc1)C(=O)N1CCC[C@H]1C(=O)N[C@H]1c2ccccc2C[C@H]1O (stereo in doubt; (A)-19) [listing 1 of 2 here],30200,7200,14500,–
> 10000,1400,370,5000,–,Cc1cccc(C)c1OCC(=O)NC[C@@](O)(CCc1ccccc1)C(=O)N1CSC(C)(C)[C@H]1C(=O)N[C@H]1c2ccccc2C[C@H]1O,3100,4500,7900,EC50 [10]: 6400 nM
–,–,–,5000,–,Cc1cccc(C)c1OCC(=O)NCC(O)(CCc1ccccc1)C(=O)N1CCC[C@H]1C(=O)N[C@H]1c2ccccc2C[C@H]1O (stereo in doubt; (A)-19) [listing 2 of 2 here],–,–,–,–
> 10000,> 20000,190,5000,inactive,Cc1cccc(C)c1OCC(=O)NC[C@](O)(Cc1ccccc1)C(=O)N1CSC(C)(C)[C@H]1C(=O)N[C@H]1c2ccccc2C[C@H]1O,720,530,250,–
> 10000,7600,340,5000,–,Cc1cccc(C)c1OCC(=O)NC[C@](O)(CCc1ccccc1)C(=O)N1CSC(C)(C)[C@@H]1C(=O)N[C@H]1c2ccccc2C[C@H]1O,10700,880,1600,–
> 10000,830,160,5000,inactive,Cc1cccc(C)c1OCC(=O)NC[C@@](O)(Cc1ccccc1)C(=O)N1CSC(C)(C)[C@@H]1C(=O)N[C@H]1c2ccccc2C[C@H]1O,1700,1300,210,–
